From ChEMBL document CHEMBL1153315, “Porphyrins containing nitric oxide donors: Synthesis and cancer cell-oriented NO release” (Bioorg Med Chem Lett, 2009)
Active and inactive are the calls of the source. The rule behind the calls is not given here.

Experiments:
[1] = Cytotoxicity against human L02 cells at 1.4 umol/L after 72 hrs by MTT assay; type: cell-based; conditions: l02, 72 h, 1.4 µM
Procedure, shortened: (§1)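 BEL-7402 (liver cancer) and L-02 (liver normal) cells seeded at 1×10^3 per well, preincubated 24 h at 37 °C, 5% CO2, exposed to 1.4 μmol/L compound in quadruplicate wells for 72 h. Viability by MTT (4 h), formazan dissolved in glycine-NaCl-buffered DMSO, read at 570 nm. One-way ANOVA with LSD multiple comparisons, P < 0.05.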

[2] = system: Bel-7402; test: Cytotoxicity against human Bel7402 after 72 hrs by MTT assay; type: functional, cell-based; conditions: Bel-7402, 72 h
Procedure, shortened: (§2)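 Cells seeded at 1×10^3 per well in medium, preincubated 24 h at 37 °C in 5% CO2, then test drug added in medium to quadruplicate wells for 72 h. MTT ([…] in complete medium) added for 4 h; formazan dissolved in DMSO buffered with glycine-NaCl (pH 10.5); absorbance at 570 nm. IC50 taken as concentration giving 50% loss of viability; means of three experiments.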

[3] = Induction of NO release in PBS at pH 7.4 by Griess assay; type: physicochemical; conditions: buffer
Procedure, shortened: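 Compound at 2 mM in 0.1 M phosphate buffer pH 7.4, no L-cysteine, incubated 1.5 h at 37 °C without air, then 10 min air at 25 °C. Nitrite measured by Griess reagent (sulfanilamide/N-naphthylethylenediamine), absorbance at 540 nm against a 0–100 µM sodium nitrite curve; expressed as % of 1 mol NO/mol theoretical release, n = 3.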

[4] = Induction of NO release in phosphate buffer containing L-cysteine at pH 7.4 by Griess assay; type: physicochemical
Procedure, shortened: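 Compound at 0.2 mM in 0.1 M phosphate buffer pH 7.4 mixed 1:1 with fresh 3.6 mM L-cysteine in the same buffer; incubated 1.5 h at 37 °C without air, then exposed to air 10 min at 25 °C. Griess reagent added, absorbance at 540 nm after 10 min; nitrite from sodium nitrite standard curve (0–100 µM); % of 1 mol NO/mol theoretical, n = 3.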

[5] = system: MCF7; test: Cytotoxicity against human MCF7 after 72 hrs by MTT assay; type: functional, cell-based; conditions: MCF7, 72 h; procedure, shortened: as §2
[6] = system: Bel-7402; test: Cytotoxicity against human Bel7402 cells at 1.4 umol/L after 72 hrs by MTT assay; type: functional, cell-based; procedure, shortened: as §1
[7] = system: Bel-7402; test: Induction of NO release in human Bel7402 cells assessed as decrease in absorbance at 100 umol/L after 30 mins by spectrophotometry; type: functional, cell-based
Procedure, shortened: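 BEL-7402 cells grown in 24-well plates at 37 °C, 5% CO2 to at least 70% confluency; medium replaced with medium containing 100 µmol/L compound. After 0 and 30 min at 37 °C, the drug-containing medium was removed and its absorbance measured by UV–vis spectrophotometry.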

SMILES | Activity [1] | IC50 [2] [µM] | Activity [3] [%] | Activity [4] [%] | IC50 [5] [µM] | Activity [6] | Activity [7]
O=Cc1ccc(OCCO[N+](=O)[O-])cc1 | Toxic | – | – | – | – | – | –
O=[N+]([O-])OCCCOc1ccc(-c2c3nc(c(-c4ccccc4)c4ccc([nH]4)c(-c4ccccc4)c4nc(c(-c5ccccc5)c5ccc2[nH]5)C=C4)C=C3)cc1 | – | 3 | 0.47 | 3.95 | 30 | Active | –
C1=Cc2nc1c(-c1ccccc1)c1nc(c(-c3ccccc3)c3ccc([nH]3)c(-c3ccccc3)c3ccc([nH]3)c2-c2ccccc2)C=C1 [TETRAPHENYLPORPHYRIN] | – | 350 | – | – | 245 | – | –
O=c1[nH]cc(F)c(=O)[nH]1 [FLUOROURACIL] | – | 4.3 | – | – | 4.7 | – | –
Cc1ccc(-c2c3nc(c(-c4ccc(C)cc4)c4ccc([nH]4)c(-c4ccc(OCCCO[N+](=O)[O-])cc4)c4nc(c(-c5ccc(C)cc5)c5ccc2[nH]5)C=C4)C=C3)cc1 | – | 1.4 | 1.1 | 6.25 | 46 | Active | –
O=[N+]([O-])OCCOc1ccc(-c2c3nc(c(-c4ccccc4)c4ccc([nH]4)c(-c4ccccc4)c4nc(c(-c5ccccc5)c5ccc2[nH]5)C=C4)C=C3)cc1 | – | 0.8 | 0.43 | 5.67 | 8.7 | Active | Active
Cc1ccc(-c2c3nc(c(-c4ccc(C)cc4)c4ccc([nH]4)c(-c4ccc(OCCO[N+](=O)[O-])cc4)c4nc(c(-c5ccc(C)cc5)c5ccc2[nH]5)C=C4)C=C3)cc1 | – | 1.8 | 0.55 | 3.12 | 55 | Active | –
O=Cc1ccc(OCCCO[N+](=O)[O-])cc1 | Toxic | – | – | – | – | – | –
